Assay results from ChEMBL document CHEMBL4602720, “Degradation versus Inhibition: Development of Proteolysis-Targeting Chimeras for Overcoming Statin-Induced Compensatory Upregulation of 3-Hydroxy-3-methylglutaryl Coenzyme A Reductase” (J Med Chem, 2020).
Active and inactive are the calls of the source. The rule behind the calls is not given here.

How the values were obtained:
Huh-7 [1] = assay: Effect on total neutral lipid in human HuH7 cells assessed change in lipid droplet count at 1 uM after 16 hrs by Oil Red O staining based method; format: ADME, cell-based; conditions: huh-7, 16 h
Procedure, shortened: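 Huh7 cells on glass coverslips, treated, fixed in 4% paraformaldehyde in PBS 30 min at room temperature, stained 15 min with 0.5% (w/v) Oil Red O in propylene glycol, washed in water; lipid droplets examined relative to DMSO.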

[2] = target: T1, Protein cereblon/3-hydroxy-3-methylglutaryl-coenzyme A reductase (Cricetulus griseus) (UniProt P00347+G3H338); assay: Protac activity at CRBN/HMGCR in Insig-1/Insig-2 deficient Chinese hamster SRD15 cells assessed as HMGCR level at 1 uM after 16 hrs by immunoblotting analysis (reference value: 1)
Procedure, shortened: (§1)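 Dose-response in SRD15 cells in Medium A with 5% FBS, 16 h treatment, DMSO final 0.1% or lower. RIPA lysates immunoblotted for HMGCR. HMGCR densitometry normalized to actin, with the DMSO group set to 1. Three repeats. DC50 is taken from a dose-response fit of the semi-quantitative blots, mean of 3 independent experiments.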
Target sequence in this assay (G3H338 1-445 partner): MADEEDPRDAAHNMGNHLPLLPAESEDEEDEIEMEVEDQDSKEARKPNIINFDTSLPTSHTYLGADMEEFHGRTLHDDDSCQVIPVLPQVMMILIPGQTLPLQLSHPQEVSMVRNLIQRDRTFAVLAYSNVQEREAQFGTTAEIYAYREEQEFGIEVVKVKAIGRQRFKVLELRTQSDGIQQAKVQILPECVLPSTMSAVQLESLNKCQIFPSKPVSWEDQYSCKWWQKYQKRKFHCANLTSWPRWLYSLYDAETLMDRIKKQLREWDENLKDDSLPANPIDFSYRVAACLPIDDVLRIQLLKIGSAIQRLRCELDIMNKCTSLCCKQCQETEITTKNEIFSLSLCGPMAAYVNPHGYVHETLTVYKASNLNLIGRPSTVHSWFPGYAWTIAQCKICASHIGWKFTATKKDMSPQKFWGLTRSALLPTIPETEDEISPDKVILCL
Target sequence in this assay (P00347 whole entry): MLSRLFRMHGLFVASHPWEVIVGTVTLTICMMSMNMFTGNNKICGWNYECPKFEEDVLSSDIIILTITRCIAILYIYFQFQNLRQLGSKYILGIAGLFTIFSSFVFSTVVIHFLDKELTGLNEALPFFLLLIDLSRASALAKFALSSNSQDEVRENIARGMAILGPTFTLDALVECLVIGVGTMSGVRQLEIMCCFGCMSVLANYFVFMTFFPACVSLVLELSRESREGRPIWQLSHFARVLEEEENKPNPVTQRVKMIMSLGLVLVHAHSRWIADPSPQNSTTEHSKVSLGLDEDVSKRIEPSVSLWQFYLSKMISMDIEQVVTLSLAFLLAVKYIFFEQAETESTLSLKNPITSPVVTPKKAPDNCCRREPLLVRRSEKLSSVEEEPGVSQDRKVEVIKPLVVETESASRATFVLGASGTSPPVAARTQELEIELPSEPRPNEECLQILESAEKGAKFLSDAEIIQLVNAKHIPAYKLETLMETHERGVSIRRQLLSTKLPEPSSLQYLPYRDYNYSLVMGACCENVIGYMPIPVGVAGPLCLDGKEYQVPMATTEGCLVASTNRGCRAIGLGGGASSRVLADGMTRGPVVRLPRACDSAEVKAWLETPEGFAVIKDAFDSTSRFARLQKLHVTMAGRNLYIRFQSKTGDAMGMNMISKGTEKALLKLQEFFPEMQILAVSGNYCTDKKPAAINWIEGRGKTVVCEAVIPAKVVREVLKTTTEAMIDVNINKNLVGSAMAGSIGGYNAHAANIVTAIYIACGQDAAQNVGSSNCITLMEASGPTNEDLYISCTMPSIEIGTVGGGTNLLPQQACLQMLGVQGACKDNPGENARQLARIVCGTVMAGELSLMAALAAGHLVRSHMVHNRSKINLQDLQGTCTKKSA

[3] = target: T1, Protein cereblon/3-hydroxy-3-methylglutaryl-coenzyme A reductase (Cricetulus griseus); assay: Protac activity at CRBN/HMGCR in Insig-1/Insig-2 deficient Chinese hamster SRD15 cells assessed as HMGCR level at 1 uM after 16 hrs in presence of 1 uM P22A-Et by immunoblotting analysis (reference value: 1)
[4] = target: T1, Protein cereblon/3-hydroxy-3-methylglutaryl-coenzyme A reductase (Cricetulus griseus); assay: Protac activity at CRBN/HMGCR in Insig-1/Insig-2 deficient Chinese hamster SRD15 cells assessed as HMGCR level at 1 uM after 16 hrs by immunoblotting analysis relative to control; procedure, shortened: as §1
Target sequence in this assay (G3H338 1-445 partner): as the sequence (G3H338 1-445 partner) above
Target sequence in this assay (P00347 whole entry): as the sequence (P00347 whole entry) above

Huh-7 [5] = assay: Inhibition of cholesterol biosynthesis in human HuH7 cells preincubated for 14 hrs and followed by addition of 14C-acetate and measured after 2 hrs by TL method; format: functional, cell-based
Procedure, shortened: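 Sterol-depleted Huh7 cells (Medium B plus 5% lipoprotein-deficient serum) treated at varying concentrations for 14 h, pulse-labelled with ¹⁴C-acetate 1 μCi/μL for 2 h, washed, lysed in 0.1 M NaOH; lipids separated by TLC, ¹⁴C-cholesterol read by phosphorimager, DMSO set to 1.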

[6] = target: T1, Protein cereblon/3-hydroxy-3-methylglutaryl-coenzyme A reductase (Cricetulus griseus); assay: Protac activity at CRBN/HMGCR in Insig-1/Insig-2 deficient Chinese hamster SRD15 cells assessed as HMGCR level at 0.1 uM after 16 hrs by immunoblotting analysis (reference value: 1); procedure, shortened: as §1
Target sequence in this assay (G3H338 1-445 partner): as the sequence (G3H338 1-445 partner) above
Target sequence in this assay (P00347 whole entry): as the sequence (P00347 whole entry) above

[7] = target: Protein cereblon/3-hydroxy-3-methylglutaryl-coenzyme A reductase (Homo sapiens) (UniProt P04035+Q96SW2); assay: Protac activity at CRBN/HMGCR in human Huh7 cells assessed as induction of HMGCR degradation at 0.01 to 1 uM after 16 hrs by Western blot analysis; format: cell-based; conditions: Huh-7
[8] = target: T1, Protein cereblon/3-hydroxy-3-methylglutaryl-coenzyme A reductase (Cricetulus griseus); assay: Protac activity at CRBN/HMGCR in 5'-CCAGAAACUGAAGAUGAAA-3' siRNA transfected in Insig-1/Insig-2 deficient Chinese hamster SRD15 cells assessed as induction of HMGCR degradation at 1 uM after 16 hrs by immunoblotting analysis
Procedure, shortened: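 SRD15 cells (Insig-1/Insig-2-deficient CHO-7) in Medium A with 5% FBS at 37 °C, 5% CO2; transfected with negative-control or Crbn-targeting siRNA duplexes for 48 h, then given 1 μM degrader for 16 h. HMGCR by SDS-PAGE immunoblot of RIPA lysates. Knockdown efficiency checked by qRT-PCR against hamster GAPDH, comparative CT method. n = 3 independent experiments.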

[9] = target: T1, Protein cereblon/3-hydroxy-3-methylglutaryl-coenzyme A reductase (Cricetulus griseus); assay: Protac activity at CRBN/HMGCR in Insig-1/Insig-2 deficient Chinese hamster SRD15 cells assessed as HMGCR level at 0.03 uM after 16 hrs by immunoblotting analysis (reference value: 1); procedure, shortened: as §1
[10] = target: T2, Thioredoxin domain-containing protein 11 (Homo sapiens) (UniProt Q6PKC3); assay: Activation of TXNDC11 (unknown origin)
T2 sequence (whole entry): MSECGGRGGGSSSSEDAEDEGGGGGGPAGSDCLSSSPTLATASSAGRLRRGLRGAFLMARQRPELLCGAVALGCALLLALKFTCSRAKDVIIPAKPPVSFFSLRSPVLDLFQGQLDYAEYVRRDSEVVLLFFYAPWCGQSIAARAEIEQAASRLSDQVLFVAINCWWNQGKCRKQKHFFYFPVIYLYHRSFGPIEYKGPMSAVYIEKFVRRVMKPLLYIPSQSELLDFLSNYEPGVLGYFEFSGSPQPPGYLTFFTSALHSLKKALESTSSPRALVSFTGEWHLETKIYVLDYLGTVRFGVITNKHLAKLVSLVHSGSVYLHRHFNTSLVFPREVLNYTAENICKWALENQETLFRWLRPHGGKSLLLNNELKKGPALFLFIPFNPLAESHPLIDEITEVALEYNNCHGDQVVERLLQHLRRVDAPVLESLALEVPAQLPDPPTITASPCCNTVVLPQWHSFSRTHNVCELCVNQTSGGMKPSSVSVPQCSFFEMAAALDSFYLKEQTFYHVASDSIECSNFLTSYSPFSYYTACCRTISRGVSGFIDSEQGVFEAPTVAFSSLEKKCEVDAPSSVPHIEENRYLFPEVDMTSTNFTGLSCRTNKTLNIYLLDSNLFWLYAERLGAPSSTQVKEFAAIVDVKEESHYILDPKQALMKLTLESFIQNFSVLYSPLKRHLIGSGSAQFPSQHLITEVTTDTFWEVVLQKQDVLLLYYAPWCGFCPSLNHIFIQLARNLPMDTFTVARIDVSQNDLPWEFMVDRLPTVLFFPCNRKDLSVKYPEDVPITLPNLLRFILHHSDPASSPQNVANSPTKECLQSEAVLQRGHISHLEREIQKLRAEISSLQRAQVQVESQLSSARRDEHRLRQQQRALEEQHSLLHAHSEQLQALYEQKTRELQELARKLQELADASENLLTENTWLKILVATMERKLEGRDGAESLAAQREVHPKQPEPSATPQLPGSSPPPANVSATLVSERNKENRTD

Sequence of Protein cereblon/3-hydroxy-3-methylglutaryl-coenzyme A reductase (Homo sapiens) (P04035 whole entry, looked up): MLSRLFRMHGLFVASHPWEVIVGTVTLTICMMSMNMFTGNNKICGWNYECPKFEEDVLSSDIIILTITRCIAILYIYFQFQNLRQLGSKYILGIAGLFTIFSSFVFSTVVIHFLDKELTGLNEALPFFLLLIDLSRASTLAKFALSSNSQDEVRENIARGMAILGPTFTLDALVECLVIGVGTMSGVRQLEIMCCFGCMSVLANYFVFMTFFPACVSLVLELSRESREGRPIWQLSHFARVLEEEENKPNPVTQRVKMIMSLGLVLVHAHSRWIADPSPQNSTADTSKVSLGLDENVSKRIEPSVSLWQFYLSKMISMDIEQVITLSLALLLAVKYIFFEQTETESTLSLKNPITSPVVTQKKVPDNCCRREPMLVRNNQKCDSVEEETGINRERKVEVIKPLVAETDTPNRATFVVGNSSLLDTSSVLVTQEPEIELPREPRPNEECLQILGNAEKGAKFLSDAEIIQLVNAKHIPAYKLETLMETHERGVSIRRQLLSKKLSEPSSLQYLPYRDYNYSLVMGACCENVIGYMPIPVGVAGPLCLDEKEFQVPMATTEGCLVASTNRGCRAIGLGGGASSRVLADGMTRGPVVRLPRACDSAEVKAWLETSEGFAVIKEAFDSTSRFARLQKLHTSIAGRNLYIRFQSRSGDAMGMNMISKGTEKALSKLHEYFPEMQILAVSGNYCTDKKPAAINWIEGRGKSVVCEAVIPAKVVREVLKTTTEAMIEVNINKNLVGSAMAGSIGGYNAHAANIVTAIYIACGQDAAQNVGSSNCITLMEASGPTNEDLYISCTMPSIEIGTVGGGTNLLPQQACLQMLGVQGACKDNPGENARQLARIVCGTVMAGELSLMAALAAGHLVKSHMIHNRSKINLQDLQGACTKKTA
Sequence of Protein cereblon/3-hydroxy-3-methylglutaryl-coenzyme A reductase (Homo sapiens) (Q96SW2 whole entry, looked up): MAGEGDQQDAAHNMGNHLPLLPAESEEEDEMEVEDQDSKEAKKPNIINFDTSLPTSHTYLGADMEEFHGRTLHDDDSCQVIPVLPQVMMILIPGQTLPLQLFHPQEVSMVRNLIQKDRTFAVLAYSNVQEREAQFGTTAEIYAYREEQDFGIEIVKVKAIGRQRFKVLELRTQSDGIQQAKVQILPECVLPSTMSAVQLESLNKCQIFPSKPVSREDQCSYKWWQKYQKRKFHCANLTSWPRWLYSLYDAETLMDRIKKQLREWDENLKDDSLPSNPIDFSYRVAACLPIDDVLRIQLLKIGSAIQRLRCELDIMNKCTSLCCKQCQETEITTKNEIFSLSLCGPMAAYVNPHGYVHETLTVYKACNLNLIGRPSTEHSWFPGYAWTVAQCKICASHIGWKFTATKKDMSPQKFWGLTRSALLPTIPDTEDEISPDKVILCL

SMILES: CC(C)c1c(C(=O)Nc2ccccc2)c(-c2cccc(OCCCc3cn(CCOCCOCCOCCOCCNc4cccc5c4C(=O)N(C4CCC(=O)NC4=O)C5=O)nn3)c2)c(-c2ccc(F)cc2)n1CC[C@@H](O)C[C@@H](O)CC(=O)O (stereo not given in full)
- Activity (Huh-7 [1]): Non-Toxic
- fold change (FC) [2]: 0.3 to 0.6
- fold change (FC) [3]: 1.1
- Activity [4]: 50%
- inhibition (Huh-7 [5]): Active
- fold change (FC) [6]: 0.6
- Activity [7]: Active
- Activity [8]: inactive
- fold change (FC) [9]: 0.6
- fold change (FC) [10]: 7
